Measured values: paper PMC10357933 (RSC Medicinal Chemistry, 2023)
Like-named read-outs stand apart in the source and are kept apart here.

Tests used:
[1] = Conductometry in DMSO; type: physicochemical; details: for Conductivity ΛM: 1.0 mM solution in DMSO; for Increase of molecular conductivity upon 10-fold dilution: diluted solutions 0.1 to 1.0 mM in DMSO
Method in brief: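 Test compound dissolved at 1.0 mM, or as indicated, in freshly distilled DMSO (conductivity ≤3 × 10−8 […]). Conductivity measured at 25 ± 2 °C immediately after complete dissolution, then after 24 h and after 48 h.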

[2] = target: 3CL^pro (SARS-CoV-2) (Severe acute respiratory syndrome coronavirus 2, UniProt P0DTD1); type: biochemical
[3] = target: PL^pro (SARS-CoV-2) (Severe acute respiratory syndrome coronavirus 2, UniProt P0DTD1); experiment: biochemical
[4] = tested on: SARS-CoV-2 B.1; experiment: Antiviral activity against SARS-CoV-2 in Caco-2-F03 cells; type: cell-based; details: for Effect on viral activity at higher dosages: overlapping with toxicity
[5] = tested on: CaCo-2 cells; experiment: Toxicity against host cells; type: cell-based, human; details: 25 to 500 μM, 24 h / 48 h
Method in brief: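 Caco-2 cells were grown to almost confluent monolayers in 96-well plates. Test compound was given as a DMSO stock (DMSO 0.2%) diluted in DMEM with 1% fetal calf serum and 50 mg L−1 gentamicin, at 25–500 μM. Exposure was 24 h and 48 h at 37 °C/5% CO2. Viability was measured by crystal violet staining as % of untreated control, in three independent experiments.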

[6] = target: T1, SARS-CoV-2 PL^pro (Severe acute respiratory syndrome coronavirus 2, UniProt P0DTD1); experiment: Zn-ejection assay with FluoZin-3; type: biochemical; details: 0.5 μM PLpro, 100 min
[7] = target: T1, SARS-CoV-2 PL^pro; experiment: Michaelis-Menten kinetics with SARS-CoV-2 PLpro; type: biochemical
[8] = target: PL^pro (SARS-CoV) (Severe acute respiratory syndrome coronavirus, UniProt P0C6X7); type: biochemical; details: read-out: IC50 PL^pro (SARS-CoV)
[9] = 3CL^pro, 50 μM, ± SD of 2 experiments
[10] = read-out: IC50 PL^pro (SARS-CoV-2), mean ± SD of 2 independent experiments

SMILES | Conductivity ΛM ([1]; 24 h) [S mol^−1 cm^2] | Conductivity ΛM ([1]; 48 h) [S mol^−1 cm^2] | Conductivity ΛM ([1]; start) [S mol^−1 cm^2] | Percentage of activity of the enzyme in presence of 50 μM of the test compound [2, 9] [%] | IC50 [3, 10] [µM] | further results
CCn1c[n+](CC)c2ccccc21.[Cl][Ag] [Ag-1a, 1,3-Diethyl benzimidazolium silver(I) chloride] | 3.09 | 3.31 | 3.00 | 106 ± 2 | 0.21 ± 0.03 | 
CCn1c[n+](CC)c2ccccc21.[Ag][I] [Ag-1b, 1,3-Diethyl-benzimidazolium silver(I) iodide] | 9.31 | 9.70 | 8.44 | 110 ± 0 | 0.24 ± 0.11 | Effect on viral activity at higher dosages [4]: completely terminated viral activity
CCn1c[n+](CC)c2ccc(OC)cc21.[Cl][Ag] [Ag-2a, 1,3-Diethyl-5-methoxy-benzimidazolium silver(I) chloride] | 3.13 | 3.37 | 2.94 | 98 ± 15 | 0.18 ± 0.02 | 
CCn1c[n+](CC)c2ccc(OC)cc21.[Ag][I] [Ag-2b, 1,3-Diethyl-5-methoxy-benzimidazolium silver(I) iodide] | 9.25 | 9.82 | 9.19 | 115 ± 4 | 0.43 ± 0.06 | 
CC(C)n1c[n+](C(C)C)c2ccccc21.[Cl][Ag] [Ag-3a, 1,3-Diisopropyl benzimidazolium silver(I) chloride] | 2.70 | 2.67 | 2.34 | 116 ± 5 | 0.21 ± 0.02 | Increase of molecular conductivity upon 10-fold dilution [1]: 2–4 fold
CC(C)n1c[n+](C(C)C)c2ccccc21.[Ag][I] [Ag-3b, 1,3-Diisopropyl benzimidazolium silver(I) iodide] | 7.00 | 6.69 | 6.67 | 111 ± 14 | 0.19 ± 0.04 | Effect on viral activity at higher dosages [4]: completely terminated viral activity; Increase of molecular conductivity upon 10-fold dilution [1]: only slightly increased
COc1ccc2c(c1)n(C(C)C)c[n+]2C(C)C.[Cl][Ag] [Ag-4a, 1,3-Diisopropyl-5-methoxy-benzimidazolium silver(I) chloride] | 2.25 | 2.40 | 2.15 | 115 ± 4 | 0.22 ± 0.11 | 
COc1ccc2c(c1)n(C(C)C)c[n+]2C(C)C.[Ag][I] [Ag-4b, 1,3-Diisopropyl-5-methoxy-benzimidazolium silver(I) iodide] | 6.92 | 7.32 | 6.72 | 116 ± 2 | 0.39 ± 0.07 | IC50 ([4]; read-out: IC50 antiviral efficacy (spike protein staining)): 0.58 µM; Cytotoxicity against almost confluent Caco-2 cell layers [5]: non-toxic up to 500 μM; Zn ejection efficacy ([6]; 1.0 μM compound): low efficacy; Zn ejection efficacy ([6]; 10 μM compound): high efficacy; Enzymatic activity (% of untreated control) ([3]; 0.75 μM, after 60 min): approx. 40%; Enzymatic turnover (% of untreated control) ([3]; 0.75 μM, from beginning up to 30 min of exposure): approx. 60%; Mechanism of inhibition ([7]; Lineweaver-Burk, parallel lines): uncompetitive enzyme inhibitor; Ki (enzyme-substrate-inhibitor complex) ([7]; uncompetitive model): 0.48 ± 0.22 µM; IC50 [8]: 13.7 ± 1.02 µM
O=[N+]([O-])[O-].[Ag+] [AgNO3, silver nitrate, reference compound] | 38 | 38 | 38 | 97 ± 6 | 0.7 ± 0.27 | Conductivity ([1]; in DMSO, periods up to 48 h): 38 S mol^−1 cm^2; IC50 [8]: 12.1 ± 0.87 µM
CCN(CC)C(=S)SSC(=S)N(CC)CC [Disulfiram, reference compound] |  |  |  |  |  | Zn ejection efficacy ([6]; 1.0 μM compound): low efficacy; Zn ejection efficacy ([6]; 10 μM compound): high efficacy
CC(=O)O.[Ag+].c1ccc(CN2[CH-]N(Cc3ccccc3)C(c3ccccc3)=C2c2ccccc2)cc1 [SBC3, reference compound] | 2.25 | 2.31 | 2.15 |  |  | Increase of molecular conductivity upon 10-fold dilution [1]: 2–4 fold; Inhibition of 3CL^pro enzymatic activity [2]: some moderate inhibition; Percentage of activity of the enzyme in presence of 50 μM of the test compound [2]: >50 (70 ± 4%); IC50 ([2]; read-out: IC50 3CL^pro (SARS-CoV-2)): > 50 µM; IC50 ([3]; read-out: IC50 PL^pro (SARS-CoV-2)): 0.26 ± 0.03 µM
COc1ccc2c(c1)n(C(C)C)c[n+]2C(C)C [compound 4, 1,3-Diisopropyl-5-methoxy-benzimidazolium iodide] |  |  |  |  |  | IC50 [3]: > 100 µM
